In one data set the target is T1, Androgen receptor (Homo sapiens, UniProt P10275).
T1 sequence (P10275 whole entry): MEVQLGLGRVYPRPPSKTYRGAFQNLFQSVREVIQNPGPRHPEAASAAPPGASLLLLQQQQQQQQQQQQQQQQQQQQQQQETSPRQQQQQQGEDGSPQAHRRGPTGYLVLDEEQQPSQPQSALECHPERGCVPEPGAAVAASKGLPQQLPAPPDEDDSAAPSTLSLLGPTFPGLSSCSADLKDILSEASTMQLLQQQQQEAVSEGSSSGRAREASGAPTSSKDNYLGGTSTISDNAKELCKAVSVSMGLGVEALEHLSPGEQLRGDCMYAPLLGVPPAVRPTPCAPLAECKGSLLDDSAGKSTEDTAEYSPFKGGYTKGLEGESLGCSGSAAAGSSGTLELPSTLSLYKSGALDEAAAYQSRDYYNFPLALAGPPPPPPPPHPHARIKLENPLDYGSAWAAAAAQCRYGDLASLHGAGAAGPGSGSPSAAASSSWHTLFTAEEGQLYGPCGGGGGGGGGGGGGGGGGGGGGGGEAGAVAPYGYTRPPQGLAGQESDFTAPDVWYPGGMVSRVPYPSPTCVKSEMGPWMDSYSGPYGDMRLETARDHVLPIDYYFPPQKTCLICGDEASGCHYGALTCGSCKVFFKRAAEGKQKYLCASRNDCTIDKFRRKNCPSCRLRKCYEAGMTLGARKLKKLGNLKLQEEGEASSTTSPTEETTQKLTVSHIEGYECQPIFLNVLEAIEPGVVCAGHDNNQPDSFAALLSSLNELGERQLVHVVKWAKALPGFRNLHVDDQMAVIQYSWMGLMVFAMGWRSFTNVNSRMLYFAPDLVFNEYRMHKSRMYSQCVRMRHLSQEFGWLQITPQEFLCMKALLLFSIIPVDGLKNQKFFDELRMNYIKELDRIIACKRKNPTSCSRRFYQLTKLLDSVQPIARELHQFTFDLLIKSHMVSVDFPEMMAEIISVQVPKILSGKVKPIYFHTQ
Briefly: Antagonist activity at human CMX-AR expressed in HEK293 cells assessed as reduction in dihydrotestosterone-induced transactivation activity after 24 hrs by luciferase reporter gene assay. It is filed as cell-based. The gist of the method: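 AR antagonism measured by reporter gene assay with dihydrotestosterone (0.3 nM) as agonist.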
(In general: In a reporter assay the amount or activity of a reporter protein is the signal.)

The nature of data set [1]: Stability in human liver microsomes at 0.1 uM by LC-MS/MS analysis. It is filed as ADME, microsome. (In general: Liver microsomes are a subcellular fraction often used to study metabolism.)
For data set [2], the target named is T2, Nuclear receptor ROR-gamma (Homo sapiens, UniProt P51449).
T2 sequence (P51449 whole entry): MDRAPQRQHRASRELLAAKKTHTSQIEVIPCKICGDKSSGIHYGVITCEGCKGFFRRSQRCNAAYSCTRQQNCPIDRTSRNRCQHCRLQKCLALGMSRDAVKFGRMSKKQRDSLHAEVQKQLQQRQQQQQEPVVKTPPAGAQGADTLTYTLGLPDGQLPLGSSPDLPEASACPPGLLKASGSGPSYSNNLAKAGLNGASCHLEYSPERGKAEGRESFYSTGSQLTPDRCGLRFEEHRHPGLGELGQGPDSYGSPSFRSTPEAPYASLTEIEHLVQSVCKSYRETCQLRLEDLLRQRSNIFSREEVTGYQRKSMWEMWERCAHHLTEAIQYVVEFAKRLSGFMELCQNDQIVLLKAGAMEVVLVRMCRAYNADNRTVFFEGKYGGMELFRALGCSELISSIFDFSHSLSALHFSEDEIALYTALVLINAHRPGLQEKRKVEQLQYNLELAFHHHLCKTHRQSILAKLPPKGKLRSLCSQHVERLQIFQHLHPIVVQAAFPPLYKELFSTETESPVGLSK
Briefly: Antagonist activity at human RORgamma1 expressed in HEK293 cells after 24 hrs by luciferase reporter gene assay. It counts as cell-based. The method, boiled down: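 Inverse agonism at RORα, RORβ or RORγ measured by reporter gene assay.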

The nature of data set [3]: Apparent permeability across apical to basolateral side in human Caco2 cells at 10 uM. As to conditions: caco-2, 10 µM. It counts as ADME, cell-based. (Caco-2 cells form a polarised layer with tight junctions and transporters.)
Data set [4] deals with T3, Oxysterols receptor LXR-beta (Homo sapiens) (UniProt P55055).
T3 sequence (whole entry): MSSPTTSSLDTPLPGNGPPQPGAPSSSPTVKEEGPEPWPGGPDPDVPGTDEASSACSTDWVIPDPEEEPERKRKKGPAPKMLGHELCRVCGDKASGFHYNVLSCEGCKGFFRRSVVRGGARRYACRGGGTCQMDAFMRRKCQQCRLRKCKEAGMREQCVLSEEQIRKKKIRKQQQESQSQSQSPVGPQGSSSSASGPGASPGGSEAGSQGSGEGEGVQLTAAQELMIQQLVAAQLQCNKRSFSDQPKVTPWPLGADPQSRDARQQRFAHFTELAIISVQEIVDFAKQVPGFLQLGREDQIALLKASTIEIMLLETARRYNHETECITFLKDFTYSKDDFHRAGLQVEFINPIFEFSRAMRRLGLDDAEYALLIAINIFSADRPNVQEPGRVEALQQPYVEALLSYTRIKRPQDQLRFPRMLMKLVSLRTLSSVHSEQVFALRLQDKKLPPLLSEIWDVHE
Briefly: Antagonist activity at human GAL4N-fused LXRbeta LBD expressed in HEK293 cells assessed as reduction in T0901317-induced transactivation activity at 20 uM after 24 hrs by luciferase reporter gene assay. It counts as cell-based.

Active and inactive are the calls of the source. The calls are words filed in the database; no cut-off is given here. Bounds are passed on as bounds.

As a reminder, the IC50 is the concentration at which inhibition is half-maximal.

With `Cc1cc(C(O)(C(F)(F)F)C(F)(F)F)cc2c1[nH]c(=O)c1ccccc12`, the IC50 on Androgen receptor is above 20000 nM; in data set [2], above 20 µM. The Stability result in data set [1] was “Stable”. Besides, in data set [3], the Papp result is given as “Permeable”.
For the compound `Cc1cc(C(O)(C(F)(F)F)C(F)(F)F)cc2c1[nH]c(=O)c1cc(F)ccc12`, the IC50 on Androgen receptor came to 1800 nM. Besides, in data set [4], the outcome was inactive.
